Results published in ChEMBL document CHEMBL1268946, “Discovery of 2-substituted benzoxazole carboxamides as 5-HT3 receptor antagonists” (Bioorg Med Chem Lett, 2010).
The source made the active and inactive calls. The rule behind the calls is not given here.

Key:
[1] = biological target: T1, 5-hydroxytryptamine receptor 3A (Homo sapiens, UniProt P46098); assay: Binding affinity to human HT3A receptor
T1 sequence (P46098 whole entry): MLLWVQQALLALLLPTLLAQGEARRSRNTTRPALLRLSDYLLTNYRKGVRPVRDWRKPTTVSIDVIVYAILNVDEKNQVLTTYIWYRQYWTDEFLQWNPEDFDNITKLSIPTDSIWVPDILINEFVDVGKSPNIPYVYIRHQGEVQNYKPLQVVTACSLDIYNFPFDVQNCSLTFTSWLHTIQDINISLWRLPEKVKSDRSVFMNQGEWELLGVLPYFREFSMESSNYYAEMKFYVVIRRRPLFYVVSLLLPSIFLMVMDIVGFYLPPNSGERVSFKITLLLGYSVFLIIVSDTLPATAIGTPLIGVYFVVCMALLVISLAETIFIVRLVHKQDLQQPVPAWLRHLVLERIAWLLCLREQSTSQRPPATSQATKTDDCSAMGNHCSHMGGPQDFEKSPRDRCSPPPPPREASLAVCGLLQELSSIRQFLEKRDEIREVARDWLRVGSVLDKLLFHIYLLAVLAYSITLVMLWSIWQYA

Cytochrome P450 3A4 = Cytochrome P450 3A4 (Homo sapiens, UniProt P08684); assay: Inhibition of human CYP3A4; format: ADME
Sequence of Cytochrome P450 3A4 (P08684 whole entry): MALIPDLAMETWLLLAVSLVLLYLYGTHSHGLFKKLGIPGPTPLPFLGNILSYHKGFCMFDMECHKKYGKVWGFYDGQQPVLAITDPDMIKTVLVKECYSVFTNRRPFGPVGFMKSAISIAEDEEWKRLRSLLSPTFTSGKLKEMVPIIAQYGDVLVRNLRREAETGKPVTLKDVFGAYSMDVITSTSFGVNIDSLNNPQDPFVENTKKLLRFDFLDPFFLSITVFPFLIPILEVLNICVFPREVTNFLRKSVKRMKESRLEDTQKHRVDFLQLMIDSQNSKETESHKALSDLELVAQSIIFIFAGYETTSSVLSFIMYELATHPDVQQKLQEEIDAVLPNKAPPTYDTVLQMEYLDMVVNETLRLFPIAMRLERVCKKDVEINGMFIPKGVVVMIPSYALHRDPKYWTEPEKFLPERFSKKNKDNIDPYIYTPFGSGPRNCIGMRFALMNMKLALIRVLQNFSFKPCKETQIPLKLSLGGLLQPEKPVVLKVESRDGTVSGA

[2] = Intrinsic clearance in human liver microsomes; format: ADME, Microsome
[3] = Bioavailability in rat at 10 mg/kg, po or 1 mg/kg, iv; format: ADME, organism-based; details: in vivo
Mus musculus [4] = assay: Cardioprotective effect in po dosed mouse assessed as inhibition of 5-HT-induced bradycardia administered 1 hr prior to 5-HT challenge; format: functional
Method in brief: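 Murine von Bezold–Jarisch reflex assay. Test agents were given orally 1 h before a 0.1 mg/kg 5-HT challenge. Read-out was block of 5-HT-induced transient bradycardia.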

[5] = biological target: Voltage-gated inwardly rectifying potassium channel KCNH2 (Homo sapiens, UniProt Q12809); assay: Inhibition of human ERG expressed in HEK cells by patch clamp technique
Sequence of Voltage-gated inwardly rectifying potassium channel KCNH2 (Q12809 whole entry): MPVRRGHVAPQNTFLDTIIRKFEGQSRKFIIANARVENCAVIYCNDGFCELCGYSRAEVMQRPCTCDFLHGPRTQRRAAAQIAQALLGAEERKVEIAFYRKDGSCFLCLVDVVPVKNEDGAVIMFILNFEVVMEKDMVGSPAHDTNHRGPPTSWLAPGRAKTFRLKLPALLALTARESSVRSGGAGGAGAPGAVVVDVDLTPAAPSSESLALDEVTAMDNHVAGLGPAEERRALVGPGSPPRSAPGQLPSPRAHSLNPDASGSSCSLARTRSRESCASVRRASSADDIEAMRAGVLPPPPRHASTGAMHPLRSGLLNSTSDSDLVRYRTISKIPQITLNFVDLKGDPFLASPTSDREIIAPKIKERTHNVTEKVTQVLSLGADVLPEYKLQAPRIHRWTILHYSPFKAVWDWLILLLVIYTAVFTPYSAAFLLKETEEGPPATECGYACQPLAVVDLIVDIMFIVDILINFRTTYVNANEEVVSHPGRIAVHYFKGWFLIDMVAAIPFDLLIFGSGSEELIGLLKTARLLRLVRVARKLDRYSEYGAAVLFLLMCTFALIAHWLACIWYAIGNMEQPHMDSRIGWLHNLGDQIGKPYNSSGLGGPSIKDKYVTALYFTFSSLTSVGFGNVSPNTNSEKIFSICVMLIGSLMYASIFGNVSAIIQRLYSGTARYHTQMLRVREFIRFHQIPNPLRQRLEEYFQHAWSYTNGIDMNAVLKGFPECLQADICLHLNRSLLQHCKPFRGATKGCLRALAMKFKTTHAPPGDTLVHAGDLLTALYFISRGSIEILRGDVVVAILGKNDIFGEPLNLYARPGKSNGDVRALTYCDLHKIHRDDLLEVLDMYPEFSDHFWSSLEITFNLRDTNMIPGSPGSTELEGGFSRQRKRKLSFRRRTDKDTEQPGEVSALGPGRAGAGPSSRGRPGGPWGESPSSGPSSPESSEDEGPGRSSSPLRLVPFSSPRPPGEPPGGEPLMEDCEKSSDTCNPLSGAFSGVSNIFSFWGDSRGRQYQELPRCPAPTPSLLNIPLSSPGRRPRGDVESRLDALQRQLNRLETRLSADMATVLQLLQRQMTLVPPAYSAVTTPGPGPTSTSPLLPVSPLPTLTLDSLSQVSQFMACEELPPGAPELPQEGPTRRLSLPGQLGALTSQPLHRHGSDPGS

[6] = Inhibition of human CYP450; format: ADME
Mus musculus [7] = species on record: Mus musculus; details: 0.56 mg/kg
Homo sapiens = species on record: Homo sapiens; assay: Inhibition of human nicotinic acetylcholine receptor at 1 uM
Method in brief: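 Single-concentration screen at 1 µM within a 68-membered off-target receptor panel; inhibition above 50% counted as significant.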

Cytochrome P450 2C19 = Cytochrome P450 2C19 (Homo sapiens, UniProt P33261); assay: Inhibition of human CYP2C19; format: ADME
Sequence of Cytochrome P450 2C19 (P33261 whole entry): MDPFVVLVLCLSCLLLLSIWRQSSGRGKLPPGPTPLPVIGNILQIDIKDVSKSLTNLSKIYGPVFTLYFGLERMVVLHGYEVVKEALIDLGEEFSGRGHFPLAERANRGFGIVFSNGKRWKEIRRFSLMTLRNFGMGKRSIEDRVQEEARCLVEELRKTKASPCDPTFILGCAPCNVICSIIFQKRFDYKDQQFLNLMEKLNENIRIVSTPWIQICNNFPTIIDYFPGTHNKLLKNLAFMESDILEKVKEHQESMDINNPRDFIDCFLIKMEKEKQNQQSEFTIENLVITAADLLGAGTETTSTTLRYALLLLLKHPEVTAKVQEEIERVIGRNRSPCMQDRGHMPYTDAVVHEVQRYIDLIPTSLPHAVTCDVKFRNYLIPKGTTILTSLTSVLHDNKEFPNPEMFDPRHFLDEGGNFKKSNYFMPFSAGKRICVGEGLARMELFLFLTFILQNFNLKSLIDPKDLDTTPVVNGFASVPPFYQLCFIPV

Mus musculus [8] = species on record: Mus musculus; details: 1.9 mg/kg

Row | Compound | Ki [1] [nM] | microsomal CLint [2] [µL/min/mg] | also measured
1 | CN1[C@@H]2CCC[C@H]1C[C@H](NC(=O)c1cccc3oc(N4CCOC[C@@H]4C(C)(C)C)nc13)C2 | 2 | – | –
2 | CN1[C@@H]2CCC[C@H]1C[C@H](NC(=O)c1cccc3oc(C4CC4)nc13)C2 | 8.3 | 23.5 | IC50 (Cytochrome P450 3A4): > 50000 nM; bioavailability [3]: 32%
3 | CN1[C@@H]2CCC[C@H]1C[C@H](NC(=O)c1cccc3nc(-c4ccc(F)cc4)oc13)C2 | 94.9 | – | –
4 | CN1[C@@H]2CCC[C@H]1C[C@H](NC(=O)c1cccc3oc(-c4ccc(Cl)cc4)nc13)C2 | 18 | – | –
5 | C[C@H]1CNCCN1c1nc2c(C(=O)N[C@@H]3C[C@H]4CCC[C@@H](C3)N4C)cccc2o1 | 16.5 | – | –
6 | CC(C)C[C@H]1COCCN1c1nc2c(C(=O)N[C@@H]3C[C@H]4CCC[C@@H](C3)N4C)cccc2o1 | 3.5 | – | –
7 | COc1ccc(-c2nc3c(C(=O)N[C@@H]4C[C@H]5CCC[C@@H](C4)N5C)cccc3o2)cc1 | 18.8 | – | –
8 | Cc1nccn1CC1CCc2c(c3ccccc3n2C)C1=O (stereo not given) [ONDANSETRON] | – | 5.8 | ED50 (Mus musculus [4]): 0.54 mg/kg; bioavailability [3]: 21%
9 | CC[C@H]1COC[C@H](C)N1c1nc2c(C(=O)N[C@@H]3C[C@H]4CCC[C@@H](C3)N4C)cccc2o1 | 1 | – | –
10 | Nc1nc2c(C(=O)N[C@@H]3CN4CCC3CC4)cc(Cl)cc2o1 | 4.7 | 3 | ED50 (Mus musculus [4]): 0.4 mg/kg; IC50 [5]: 4800 nM; IC50 [6]: > 30000 nM; inhibition (Mus musculus [7]): Active
11 | O=C(N[C@@H]1CN2CCC1CC2)c1cccc2oc(N3CCOCC3)nc12 | – | 0.6 | IC50 (Cytochrome P450 3A4): > 100000 nM; IC50 [5]: 3200 nM; bioavailability [3]: 100%
12 | CN1[C@@H]2CCC[C@H]1C[C@H](NC(=O)c1cccc3oc(N4CCOCC4)nc13)C2 | 40 | 1 | IC50 (Cytochrome P450 3A4): > 50000 nM; IC50 [5]: 1400 nM; bioavailability [3]: 35%; inhibition (Homo sapiens): > 50%
13 | C[C@H]1COC[C@H](C)N1c1nc2c(C(=O)N[C@@H]3C[C@H]4CCC[C@@H](C3)N4C)cccc2o1 | 0.6 | – | –
14 | COc1ccccc1-c1nc2c(C(=O)N[C@@H]3C[C@H]4CCC[C@@H](C3)N4C)cccc2o1 | 14.9 | 2.8 | IC50 (Cytochrome P450 3A4): 1100 nM; IC50 [5]: 400 nM; bioavailability [3]: 44%
15 | CCC[C@H]1COCCN1c1nc2c(C(=O)N[C@@H]3C[C@H]4CCC[C@@H](C3)N4C)cccc2o1 | 3.9 | – | –
16 | C[C@@H]1CN(c2nc3c(C(=O)N[C@@H]4C[C@H]5CCC[C@@H](C4)N5C)cccc3o2)C[C@H](C)O1 | 35.3 | – | –
17 | CN1[C@@H]2CCC[C@H]1C[C@H](NC(=O)c1cccc3nc(-c4ccccc4)oc13)C2 | 40.4 | – | –
18 | CC[C@H]1COCCN1c1nc2c(C(=O)N[C@@H]3C[C@H]4CCC[C@@H](C3)N4C)cccc2o1 | 4.6 | – | –

Row | Compound | Ki [1] [nM] | microsomal CLint [2] [µL/min/mg] | also measured
19 | COc1ccccc1-c1nc2c(C(=O)N[C@@H]3CN4CCC3CC4)cccc2o1 | 47.3 | 10.1 | IC50 (Cytochrome P450 3A4): > 50000 nM; IC50 [5]: 200 nM; bioavailability [3]: 100%
20 | CN1[C@@H]2CCC[C@H]1C[C@H](NC(=O)c1cccc3oc(-c4ccccc4)nc13)C2 | 15.1 | – | –
21 | Cc1[nH]cnc1CN1CCc2c(c3ccccc3n2C)C1=O [ALOSETRON] | – | 3 | ED50 (Mus musculus [4]): 0.02 mg/kg; bioavailability [3]: 100%
22 | C[C@@H]1CNC[C@@H](C)N1c1nc2c(C(=O)N[C@@H]3C[C@H]4CCC[C@@H](C3)N4C)cccc2o1 | 59.4 | – | –
23 | COc1ccc(-c2nc3cccc(C(=O)N[C@@H]4C[C@H]5CCC[C@@H](C4)N5C)c3o2)cc1 | 58.5 | – | –
24 | O=C(N[C@@H]1CN2CCC1CC2)c1cccc2oc(C3CC3)nc12 | 32.7 | 4.5 | IC50 (Cytochrome P450 3A4): > 100000 nM; IC50 [5]: 700 nM; bioavailability [3]: 13%
25 | CC(C)[C@H]1COCCN1c1nc2c(C(=O)N[C@@H]3C[C@H]4CCC[C@@H](C3)N4C)cccc2o1 | 5 | – | –
26 | C[C@@H]1CNC[C@H](C)N1c1nc2c(C(=O)N[C@@H]3C[C@H]4CCC[C@@H](C3)N4C)cccc2o1 | 37.3 | – | –
27 | CN1[C@@H]2CCC[C@H]1C[C@H](NC(=O)c1cccc3nc(-c4ccc(Cl)cc4)oc13)C2 | 73.8 | – | –
28 | CNc1nc2c(C(=O)N[C@@H]3CN4CCC3CC4)cccc2o1 | 36.4 | – | –
29 | CCNc1nc2c(C(=O)N[C@@H]3CN4CCC3CC4)cccc2o1 | 36.4 | – | –
30 | Nc1nc2c(C(=O)N[C@@H]3CN4CCC3CC4)cccc2o1 | 13.8 | < 2 | ED50 (Mus musculus [4]): 1.08 mg/kg; IC50 [6]: > 100000 nM
31 | CN1[C@@H]2CCC[C@H]1C[C@H](NC(=O)c1cccc3oc(-c4ccc(F)cc4)nc13)C2 | 16.3 | – | –
32 | CC(C)N(C)c1nc2c(C(=O)N[C@@H]3CN4CCC3CC4)cccc2o1 | 66.5 | – | –
33 | CN1[C@@H]2CCC[C@H]1C[C@H](NC(=O)c1cccc3oc(N4CCNCC4)nc13)C2 | 72.2 | – | –
34 | CCN(CC)c1nc2c(C(=O)N[C@@H]3CN4CCC3CC4)cccc2o1 | 12.4 | – | –
35 | C[C@H]1CNC[C@H](C)N1c1nc2c(C(=O)N[C@@H]3C[C@H]4CCC[C@@H](C3)N4C)cccc2o1 | 2.4 | < 2 | ED50 (Mus musculus [4]): 0.85 mg/kg; IC50 [5]: 6400 nM; IC50 (Cytochrome P450 2C19): 1400 nM; inhibition (Mus musculus [8]): Active
